According to PubChem BioAssay AID540320 (Southern Research Specialized Biocontainment Screening …, 2011):
The source made the active and inactive calls.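 Rule for the calls: active = progeny virus titer drops over tenfold versus the untreated infected control, meaning log virus titer change below -1; inactive = the rest.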

System: HEp-2 cells, RSV plaque reduction, virus titer
Experiment: RSV replication inhibitors by plaque titer, orthogonal assay for RSV antiviral project, plaque reduction, HEp-2 cells, set 3 (AID 540320)
Details: at 10 µM; stronger effect = lower value
Summary of the method: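 Test system: HEp-2 cells infected with RSV Long strain | Reagent: RSV Long, MOI 0.1 | Timing: 48 h compound exposure at 37 °C after infection | Detection: Plaque assay on fresh HEp-2, PFA fixation, neutral red staining | Control set: Ribavirin 35 µM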

Row | SMILES | log virus titer change
1 | COCCCNC(=O)c1ccc(Cn2c(=O)c3ccccc3n(Cc3ccc4nonc4c3)c2=O)cc1 | -2.05
2 | Cc1ccc(Cn2c(=O)n(Cc3ccc(C(=O)Nc4nccs4)cc3)c(=O)c3ccccc32)cc1 | -0.01 (inactive)
3 | Cc1ccc(F)cc1NC(=O)[C@@H]1CCCN1S(=O)(=O)c1cccc2cccnc12 | -0.33 (inactive)
4 | Cc1cccc(NC(=O)[C@@H]2CCCN2S(=O)(=O)c2cccc3cccnc23)c1C | -0.39 (inactive)
5 | COCCCNC(=O)c1ccc(Cn2c(=O)c3ccccc3n(Cc3ccc(Br)cc3)c2=O)cc1 | -4.51
6 | COCCCNC(=O)c1ccc(Cn2c(=O)c3ccccc3n(Cc3ccc([N+](=O)[O-])cc3)c2=O)cc1 | -4.94
7 | Cc1cc(NC(=O)[C@@H]2CCCN2S(=O)(=O)c2cccc3cccnc23)n(C(C)(C)C)n1 | -0.71 (inactive)
8 | Cc1ccc(Cn2c(=O)n(Cc3ccc(C(=O)Nc4cc(C)nc5ccccc45)cc3)c(=O)c3ccccc32)cc1 | -0.61 (inactive)
9 | COCCCNC(=O)c1ccc(Cn2c(=O)c3ccccc3n(Cc3ccc(C(F)(F)F)cc3)c2=O)cc1 | -2.66
10 | COCCCNC(=O)c1ccc(Cn2c(=O)c3ccccc3n(Cc3ccc(Cl)cc3)c2=O)cc1 | -3.12
11 | Cc1ccc(Cn2c(=O)n(Cc3ccc(C(=O)Nc4ccncc4)cc3)c(=O)c3ccccc32)cc1 | -3.25
12 | COCCCNC(=O)c1ccc(Cn2c(=O)c3ccc(Br)cc3n(Cc3ccc(C)cc3)c2=O)cc1 | -0.31 (inactive)
13 | Cc1ccc(Cn2c(=O)n(Cc3ccc(C(=O)NC(C)(C)C)cc3)c(=O)c3ccccc32)cc1 | -5.38
14 | COCCCNC(=O)c1ccc(Cn2c(=O)c3ccccc3n(Cc3ccc(OC)cc3)c2=O)cc1 | -2.72
15 | COCCCNC(=O)c1ccc(Cn2c(=O)c3ccccc3n(Cc3ccc(C)c(C(F)(F)F)c3)c2=O)cc1 | -2.37
